Hits are enriched below; roughly 1.9% of the tested compounds scored in any of these assays.
Rin1 Abl inh – inhibitors of Rin1-Abl protein binding, primary screen, biochemical, TR-FRET; 360,000 compounds, 0.4% hits; inhibition, % at 7.35 µM; Tyrosine-protein kinase ABL1 (Homo sapiens) + Ras and Rab interactor 1 (Homo sapiens), …; in the data active = inhibition above about 5%, passing the limit was not always enough
LEDGF integ inh – blockers of LEDGF/p75-dependent integrase strand transfer – biochemical, TR-FRET, high throughput, primary screen. HIV-1 integrase (with human LEDGF/p75). 370,000 compounds, 0.64% hits. TR-FRET IN-LEDGF/p75 DNA integration, Eu/Cy5. inhibition, % at 3.7 µM;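 active = inhibition above the screen-wide mean plus 3 SD, cut at about 13% in these data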;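 note: signal is the Cy5 over europium emission ratio at 671 and 618 nm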
MBD2 inh – inhibitors of MBD2 binding to methylated DNA, primary screen, biochemical, TR-FRET, DNA-binding domain, human; Methyl-CpG-binding domain protein 2 (Homo sapiens), Q9UBB5; MBD2 binding to methylated oligonucleotide; AID 686964, 2013; inhibition, % at 4.4 µM; 370,000 compounds, 0.31% hits; in the data active = inhibition above about 13%
Target sequence (Q9UBB5 whole entry, looked up, the tested form may be a part): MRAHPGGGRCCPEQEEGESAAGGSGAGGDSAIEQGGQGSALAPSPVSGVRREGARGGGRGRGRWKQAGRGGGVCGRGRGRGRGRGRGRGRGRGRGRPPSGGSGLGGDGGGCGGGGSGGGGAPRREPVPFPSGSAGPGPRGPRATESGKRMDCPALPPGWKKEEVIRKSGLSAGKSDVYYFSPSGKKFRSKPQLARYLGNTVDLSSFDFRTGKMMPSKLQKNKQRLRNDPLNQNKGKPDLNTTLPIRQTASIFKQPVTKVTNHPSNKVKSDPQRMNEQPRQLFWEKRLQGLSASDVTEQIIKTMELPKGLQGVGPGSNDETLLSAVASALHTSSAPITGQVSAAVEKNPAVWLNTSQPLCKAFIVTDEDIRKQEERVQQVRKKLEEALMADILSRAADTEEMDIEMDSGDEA
TDP2 absorb – human TDP2 enzyme inhibitors, primary screen, biochemical, epi absorbance, recombinant enzyme; T5PNP hydrolysis, p-nitrophenol absorbance 415 nm; inhibition, % at 12.8 µM; 370,000 compounds, 0.34% hits;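 active = inhibition above the mean of all tested compounds plus 3 SD, set per campaign, cut at about 25% in these data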
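Test system: human TDP2 enzyme; Input: 120 nM TDP2 per well; Buffer or medium: Mg2+-containing Tris-HCl buffer, pH 7.5; Reagent: 5 mM T5PNP; Dosing: 12.8 µM single point, 1% DMSO; Incubation: reaction 2 h, 37 °C; Detection: p-Nitrophenol epi absorbance; Read-out: % inhibition relative to enzyme-containing and enzyme-free wells; Replicates: single well per compound.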
UHRF1 binding – UHRF1 methylated DNA binding inhibitors, primary screen, counter-screen for MBD2 inhibitor project, biochemical, TR-FRET, human UHRF1, single concentration; E3 ubiquitin-protein ligase UHRF1 (Homo sapiens), Q96T88; UHRF1 binding to methylated oligo; inhibition, % at 4.4 µM; 370,000 compounds, 0.75% hits; AID 687016, 2013; in the data active = inhibition above about 21%;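 note: UHRF1 SRA domain binding a hemimethylated CpG hairpin DNA probe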
TDP2 confirm – human TDP2 enzyme inhibitors, retest, confirmation, biochemical, epi absorbance, recombinant enzyme; shares compounds with TDP2 absorb; absorbance read-out; inhibition, % at 12.8 µM; 1,100 compounds, 22% hits; AID 743263, 2014; in the data active = inhibition above about 25%
Each line names hits and unclear results; the compound was inactive in the other large screens (follow-up assays come after a bar, where shown).

CCN(CC)c1ccc(/C=N/NC(=O)Cc2nnc(NC(=O)Nc3ccccc3)s2)cc1	none
COc1ccccc1OCCn1cc(/C=C(\C#N)C(=O)NCc2ccco2)c2ccccc21	TDP2 absorb 103.0 | TDP2 confirm inactive
CN1[C@@H](Cc2ccccc2)COc2cccc(N3CCSCC3)c2S1(=O)=O	none (no result: Rin1 Abl inh)
CC(COc1ccc(OC(F)(F)F)cc1)CN1CCC(C(O)(c2ccccc2)c2ccccc2)CC1 (configuration not stated)	none (no result: Rin1 Abl inh)
Cc1ccc(NC(=O)C2CCN(S(=O)(=O)c3ccc4c(c3)CCCC(=O)N4)CC2)c(Br)c1	none
CCCCNC(=O)CCNS(=O)(=O)c1ccc(Br)cc1	none
O=C(C1CCCN(S(=O)(=O)c2ccccc2[N+](=O)[O-])C1)N1CCN(Cc2ccccc2)CC1 (configuration not stated)	none (no result: Rin1 Abl inh)
Cc1ccc2nc(-c3ccc4c(c3)NC(=O)CO4)cn2c1	TDP2 absorb 24.9 | TDP2 confirm inactive
COCCn1cnc2c1c(=O)n(CC(=O)NC(=O)NC(C)(C)C)c(=O)n2Cc1ccccc1	TDP2 absorb 38.6 | TDP2 confirm inactive
O=C(Nc1ccccc1C(F)(F)F)O[C@@H]1CC[C@@]23CCCN2C(=O)CCC[C@H]3C1	none (no result: Rin1 Abl inh)
O=C(O)CN1C(=O)/C(=C\c2cc(Br)ccc2OCc2ccc(Cl)cc2)SC1=S	TDP2 absorb 26.0 | TDP2 confirm inactive
O=C1C2C(CC3c4ccccc4CCN32)CN1c1ccccc1 (configuration not stated)	none (no result: Rin1 Abl inh)
COc1ccc(NS(=O)(=O)c2c(C)[nH]c(C)c2C(=O)N2CCCCC2)cc1Cl	none
O=C(OC12CCCN(C1)/C(=C/c1cccnc1)C2)c1cccc(F)c1 (configuration not stated)	none (no result: Rin1 Abl inh)
COc1cccc(CNS(=O)(=O)c2ccc(-n3cnnn3)c(C)c2)c1	none
COc1ccc(COC(=O)c2cccc(S(=O)(=O)N3CCN(C(C)=O)CC3)c2)cc1F	TDP2 absorb 25.2 | TDP2 confirm inactive
COc1ccc(OC)c(C2C(C#N)=C(N)Oc3c2c(C)nn3-c2ccc(C)cc2)c1 (configuration not stated)	TDP2 absorb 59.8 | TDP2 confirm inactive
COc1ccc(OCCn2cc(/C=C(\C#N)C(=O)NCc3ccco3)c3ccccc32)cc1	none
CC(CN1CCN(Cc2ccccc2)CC1)c1ccccc1 (configuration not stated)	TDP2 absorb 25.6 | TDP2 confirm inactive
Oc1c(CN2CCOCC2)ccc2ccccc12	none
Cc1nn(-c2ccccc2)c2c1C(c1ccccc1)C(C#N)=C(N)O2 (configuration not stated)	TDP2 absorb 40.4 | TDP2 confirm inactive
C=CCOC(=O)N[C@@H](c1cccc(OC)c1)[C@@H](C)/C=C/CC(=O)O	none (no result: Rin1 Abl inh)
COc1cc(CN2CC(C)OC(C)C2)cc(OC)c1 (configuration not stated)	TDP2 absorb 24.5 | TDP2 confirm inactive
CC1(C)CC(=O)C2=C(C1)OC1=C(C(=O)CC(C)(C)C1)C2c1ccc(O)c([N+](=O)[O-])c1	none
CCc1cc(SC#N)cc(C)c1N	TDP2 absorb 31.6 | TDP2 confirm inactive
CCCCOc1ccc(C(=O)n2ccc3ccc(-c4ccc5ccn(Cc6ccccc6)c5c4)cc32)cc1	none (no result: Rin1 Abl inh)
COc1ccc(F)cc1S(=O)(=O)NCc1cc(=O)n(C)c(=O)n1C	TDP2 absorb 25.5 | TDP2 confirm inactive
Cc1cnc(NC(=O)CN(C)S(=O)(=O)c2ccc(Cl)cc2)s1	none
Cc1ccc(OCCOc2cccc3ccc(C)nc23)c([N+](=O)[O-])c1	TDP2 absorb 25.4 | TDP2 confirm inactive
CC1=NN(c2ccc(S(=O)(=O)O)cc2C)C(=O)C1	TDP2 absorb 33.9 | TDP2 confirm 37.6
CCCCNC(=O)C1CCCN1C(=O)Nc1cccc(C)c1 (configuration not stated)	none (no result: Rin1 Abl inh)
C/C(=N/NS(=O)(=O)c1ccc(Br)cc1)c1c[nH]c2ccccc12	TDP2 absorb 24.6 | TDP2 confirm inactive
CCOC(=O)[C@@]12CCCC=C1N(CCc1ccc(Cl)cc1)C(=O)[C@H]2CC(=O)NCC12CC3CC(CC(C3)C1)C2	none (no result: Rin1 Abl inh)
O=C(CCn1nnc2ccccc21)N1CCN(Cc2ccc3c(c2)OCO3)CC1	none (no result: Rin1 Abl inh)
COc1ccc(C2C(C#N)=C(N)Oc3c2c(-c2ccccc2)nn3-c2ccccc2)c(OC)c1OC (configuration not stated)	TDP2 absorb 68.4 | TDP2 confirm inactive
CN[C@H]1C[C@H]2c3[nH]c4c(-c5cccc(C)c5)cccc4c3CCN2C[C@H]1[C@H](C)O	none (no result: Rin1 Abl inh)
CC(C)CNC(=O)OCc1cn(Cc2cccc(F)c2)nn1	none (no result: Rin1 Abl inh)
COc1cc(/C=C2/C(=O)N(c3ccc([N+](=O)[O-])cc3)N=C2N2CCOCC2)ccc1O	TDP2 absorb 66.7 | TDP2 confirm 31.5
CCOC(=O)C1CCN(CC(=O)N2C(C)CCCC2C)CC1 (configuration not stated)	TDP2 absorb 26.5 | TDP2 confirm inactive
CCOC(=O)C1=CN(Cc2cccc(F)c2)S(=O)(=O)N(CC)C1c1ccccc1 (configuration not stated)	none
Cc1ccccc1C(OCC(O)CN1CCN(CCO)CC1)c1ccccc1 (configuration not stated)	TDP2 absorb 26.6 | TDP2 confirm inactive
O=C(N1CCc2ccccc2C1)n1cc(C(O)(c2ccccc2)c2ccccc2)nn1	none (no result: Rin1 Abl inh)
COc1cc(OC)c(OC)cc1CN1CCN(Cc2ccc(SC)cc2)CC1	TDP2 absorb 24.9 | TDP2 confirm inactive
COc1cccc(CC(=O)O[C@@H]2CCC[C@@]3(C(=O)N(Cc4ccccc4)c4ccccc43)[C@H]2NC(=O)CCc2ccccc2)c1	none (no result: Rin1 Abl inh)
CN(C)c1ccc(C=c2c3ccccc3n3c2c2ccccc2[n+]3C)cc1	none
Cc1ccc2nc(-c3ccc4c(c3)OCCO4)cn2c1	none
CCC(Oc1ccccc1)C(=O)Nc1ccc(C)c(S(=O)(=O)N2CCOCC2)c1 (configuration not stated)	TDP2 absorb 28.9 | TDP2 confirm inactive
Cc1ccc(CN2CCSCC2)cc1	TDP2 absorb 26.0 | TDP2 confirm inactive
C=CCSc1nnc(COc2ccc(=O)n(-c3ccccc3)n2)n1CC	TDP2 absorb 24.6 | TDP2 confirm inactive
Cc1nc(NC(=O)COc2ccccc2)sc1C(=O)Nc1cccc(Cl)c1	TDP2 absorb 27.2 | TDP2 confirm inactive
COC(=O)c1cc2c(c3c4cc(OC)ccc4n(S(=O)(=O)c4cccc(C)c4)c13)C(=O)N(Cc1ccc(C(F)(F)F)cc1)C2	none (no result: Rin1 Abl inh)
COc1cccc(/C=C2\CC3(OC(=O)c4ccccc4)CCCN2C3)c1 (configuration not stated)	none (no result: Rin1 Abl inh)
